Experiment [1] is described as follows: Hypochlorous acid scavenging activity at 0.5 uM by taurine assay. It is filed as functional. The method, boiled down: (§1)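 No enzyme; HOCl (60 μM) added to pH 7.4 phosphate buffer (10 mM phosphate/300 mM NaCl) with taurine (15 mM) and compound (0.5, 1, 2, 4 μM) at 37 °C. Catalase added after 5 min. Taurine chloramine quantified with 0.45 mM TNB.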
Experiment [2] in a line: Hypochlorous acid scavenging activity at 1 uM by taurine assay. It is filed as functional. The method, boiled down:
as §1

Experiment [3] can be described thus: Hypochlorous acid scavenging activity at 2 uM by taurine assay. It is filed as functional. The method, boiled down: as §1
The nature of experiment [4]: Hypochlorous acid scavenging activity at 4 uM by taurine assay. It is filed as functional. The method, boiled down:
as §1

Experiment [5] is described as follows: LDL oxidation at 5 uM by ELISA. Background: An ELISA detects its analyte on a solid surface through an enzyme-linked reagent.
Experiment [6] in a line: LDL oxidation at 15 uM by ELISA.
A short description of experiment [7]: LDL oxidation at 30 uM by ELISA.
A short description of experiment [8]: LDL oxidation at 300 uM by ELISA.
Experiment [9] has as its target T1, Myeloperoxidase (Homo sapiens, UniProt P05164).
T1 sequence (P05164 whole entry): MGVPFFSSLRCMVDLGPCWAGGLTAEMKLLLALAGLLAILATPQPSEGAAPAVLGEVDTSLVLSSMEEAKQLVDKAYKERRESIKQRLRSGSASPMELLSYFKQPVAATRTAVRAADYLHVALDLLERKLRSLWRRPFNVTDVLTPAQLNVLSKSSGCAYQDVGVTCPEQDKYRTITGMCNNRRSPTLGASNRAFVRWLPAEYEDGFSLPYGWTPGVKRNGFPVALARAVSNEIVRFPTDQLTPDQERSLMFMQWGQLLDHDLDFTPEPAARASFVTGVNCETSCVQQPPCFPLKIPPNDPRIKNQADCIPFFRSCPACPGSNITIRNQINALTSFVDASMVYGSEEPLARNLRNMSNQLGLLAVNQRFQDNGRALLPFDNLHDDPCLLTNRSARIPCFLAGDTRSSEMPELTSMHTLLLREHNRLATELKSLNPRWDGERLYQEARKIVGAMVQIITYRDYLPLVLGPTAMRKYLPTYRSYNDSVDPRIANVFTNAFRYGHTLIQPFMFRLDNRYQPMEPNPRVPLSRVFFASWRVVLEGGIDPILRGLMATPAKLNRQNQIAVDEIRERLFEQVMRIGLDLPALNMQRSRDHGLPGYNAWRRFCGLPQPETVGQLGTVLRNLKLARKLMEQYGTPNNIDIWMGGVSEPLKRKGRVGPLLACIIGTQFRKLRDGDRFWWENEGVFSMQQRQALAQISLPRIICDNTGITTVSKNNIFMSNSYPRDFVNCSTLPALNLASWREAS
The experiment is described as follows: Inhibition of chlorinating activity of recombinant myeloperoxidase by taurine assay. It is filed as single protein format. The method, boiled down: (§2)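 Recombinant MPO (~25 nM) in pH 7.4 phosphate (10 mM)/NaCl 300 mM with taurine (15 mM) and compound (0–20 μM) at 37 °C; started with H2O2 (100 μM), stopped after 5 min with catalase. Taurine chloramine measured with TNB. No inhibitor = 0%, no H2O2 = 100%. At least 3 determinations. IC50 from three-parameter sigmoid fit.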

Experiment [10] has as its target T2, Myeloperoxidase (Homo sapiens) (UniProt P05164).
T2 sequence (whole entry): T1 sequence (P05164 whole entry)
Kind of experiment: Inhibition of chlorinating activity of recombinant myeloperoxidase at 0.5 uM by taurine assay. Summed up: as §2

In experiment [11] the target is T2, Myeloperoxidase (Homo sapiens). Kind of experiment: Inhibition of chlorinating activity of recombinant myeloperoxidase at 1 uM by taurine assay. Summed up: as §2
Experiment [12] shares this target. Kind of experiment: Inhibition of chlorinating activity of recombinant myeloperoxidase at 2 uM by taurine assay. The method, boiled down: as §2
Experiment [13] has the same target. The experiment is described as follows: Inhibition of chlorinating activity of recombinant myeloperoxidase at 4 uM by taurine assay. Summed up: as §2

On to `Nc1ccc(C(=O)O)c(Nc2cccc(C(F)(F)F)c2)c1`, for which the Activity in experiment [1] turned out to be 1%; in experiment [2] it was 2%; in experiment [3], 2%; in [4], 3%. Besides, the level, % of control was 79% in experiment [5], 70% in experiment [6], 56% in experiment [7] and 29% in experiment [8].
By IC50 is commonly meant the point on the concentration scale where inhibition reaches its midpoint. Broadly, the inhibition is how much of the control response was suppressed. As to `O=C(O)/C=C/C(=O)Nc1ccc(C(=O)O)c(Nc2cccc(C(F)(F)F)c2)c1`, the IC50 in experiment [9] is above 100 µM. Besides, the Activity in experiment [1] was -1%; in experiment [2] it was -1%; in experiment [3], 0%; in experiment [4] it was 2%. Moreover, the inhibition in experiment [10] stood at 0.3%; in experiment [11] it was 0.6%; in experiment [12] it was 0.1%; in experiment [13], 0.3%.
As to `O=C(O)c1ccc([N+](=O)[O-])cc1Nc1cccc(C(F)(F)F)c1`, the concentration for half-maximal inhibition (IC50) in experiment [9] came out at 5 µM. Moreover, the Activity was determined as 0% in experiment [1], 0% in [2], 1% in experiment [3] and 2% in experiment [4]. In addition, the inhibition is 29% in experiment [10], 29% in experiment [11], 43% in experiment [12] and 55% in experiment [13]. The level, % of control came out at 121% in [5], 143% in [6], 135% in experiment [7] and 16% in experiment [8].
On to `O=C(O)c1ccccc1Nc1cccc(C(F)(F)F)c1` [FLUFENAMIC ACID], for which the IC50 in experiment [9] came out at 1.8 µM. Besides, the Activity is 2% in [1], 1.1% in experiment [2], 1.6% in [3] and 1.7% in [4]. The inhibition in experiment [10] is 25%; in experiment [11], 40%; in experiment [12], 52%; in experiment [13], 64%. The level, % of control in experiment [5] is 97%; in experiment [6] it was 82%; in experiment [7], 23%; in experiment [8], 10%.
Regarding `O=C(O)c1cc(F)ccc1Nc1cccc(C(F)(F)F)c1`, the IC50 in experiment [9] stood at 1.8 µM. Besides, the Activity in experiment [1] is 3.3%; in [2] it was 2%; in experiment [3] it was 1.9%; in [4], 3%. Further, the inhibition in experiment [10] is 37%; in experiment [11], 49%; in experiment [12], 63%; in experiment [13], 76%. Further, the level, % of control in [8] came out at 9%.
Regarding `CC(=O)Nc1ccc(C(=O)O)c(Nc2cccc(C(F)(F)F)c2)c1`, the half-maximal inhibitory concentration (IC50) in experiment [9] was 14 µM. Besides, the Activity in experiment [1] came out at 1%; in experiment [2] it was 2%; in experiment [3], 2%; in experiment [4], 1%. Further, the inhibition was 12% in [10], 24% in experiment [11], 33% in [12] and 42% in experiment [13]. For the same compound, the level, % of control was 122% in experiment [5], 86% in experiment [6], 61% in [7] and 29% in experiment [8].
Turning to `O=C(O)c1cc(Br)ccc1Nc1cccc(C(F)(F)F)c1`, the IC50 in experiment [9] came to 1.8 µM. In addition, the Activity was found to be 3% in [1], 2% in experiment [2], 3% in experiment [3] and 4.9% in experiment [4]. Besides, the inhibition amounted to 36% in experiment [10], 51% in experiment [11], 65% in experiment [12] and 79% in [13]. Further, in experiment [8], the level, % of control turned out to be 29%.
In the case of `O=C(O)c1cccc(Nc2cccc(C(F)(F)F)c2)c1C(=O)O`, the half-inhibitory concentration (IC50) in experiment [9] was above 100 µM.
Consider `O=C(O)c1cc(Cl)ccc1Nc1cccc(C(F)(F)F)c1`, for which the IC50 in experiment [9] came out at 1.6 µM. The Activity was determined as 1% in experiment [1], 0.4% in [2], 2% in experiment [3] and 1% in [4]. In addition, the inhibition in experiment [10] worked out at 29%; in [11] it was 42%; in experiment [12] it was 57%; in [13], 74%. In experiment [8], this compound displayed a level, % of control of 112%.
Turning to `O=C(O)c1cc(O)ccc1Nc1cccc(C(F)(F)F)c1`, the Activity in experiment [1] came to 2%; in experiment [2] it was 2%; in [3], 2.5%; in [4] it was 2%. For the same compound, the level, % of control in experiment [8] came out at 53%.
As for `O=C(CCCO)Nc1ccc(C(=O)O)c(Nc2cccc(C(F)(F)F)c2)c1`, the IC50 in [9] is above 100 µM. The Activity is 0% in experiment [1], 0% in [2], -1% in [3] and 1% in experiment [4]. In addition, the inhibition amounted to 8.5% in experiment [10], 12% in experiment [11], 12.2% in [12] and 20% in experiment [13].
As to `NCCCC(=O)Nc1ccc(C(=O)O)c(Nc2cccc(C(F)(F)F)c2)c1`, in [9], the IC50 amounted to 5.5 µM. For the same compound, the Activity was found to be 1% in [1], 2% in experiment [2], 2% in experiment [3] and 1% in experiment [4]. In addition, the inhibition is 12% in [10], 21% in [11], 35% in experiment [12] and 49% in [13].
Consider `O=C(Nc1ccc(C(=O)O)c(Nc2cccc(C(F)(F)F)c2)c1)c1ccccc1`, for which the 50% inhibitory concentration (IC50) in experiment [9] stood at 58 µM. Besides, the Activity in [1] came to 1%; in experiment [2] it was 0%; in [3] it was 0%; in experiment [4] it was 2%. Also, the inhibition amounted to 11% in experiment [10], 15% in experiment [11], 25% in [12] and 35% in experiment [13].

These data come from ChEMBL document CHEMBL1141613, “Conception of myeloperoxidase inhibitors derived from flufenamic acid by computational docking and structure modification” (Bioorg Med Chem, 2008).
